According to ChEMBL document CHEMBL1155564, “New antimicrobial flavanones from Physena madagascariensis” (2000):

Assays:
Assay type in all cases: functional
Details in all cases: read-out: MEC
Shigella sonnei = test: Antimicrobial activity against Shigella sonnei after 16 hrs by microtiter plate assay by microtiter plate assay
Procedure, shortened: (§1)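 Broth microdilution in YPAD medium (1% yeast extract, 2% peptone, 2% dextrose, 40 μg/mL adenine). Wells were scored visually after 16 h. Clear wells were plated on YPAD agar for 16 h at room temperature; regrowth meant bacteriostatic, none meant bactericidal.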

Klebsiella aerogenes = test: Antimicrobial activity against Enterobacter aerogenes after 16 hrs by microtiter plate assay; procedure, shortened: as §1
Enterococcus = test: Antimicrobial activity against Enterococcus after 16 hrs by microtiter plate assay; procedure, shortened: as §1
Escherichia coli = test: Antimicrobial activity against Escherichia coli after 16 hrs by microtiter plate assay; procedure, shortened: as §1
[1] = test system: Staphylococcus epidermidis; test: Antimicrobial activity against Staphylococcus epidermidis after 16 hrs by microtiter plate assay; procedure, shortened: as §1
Salmonella enterica = test: Antimicrobial activity against Salmonella enterica after 16 hrs by microtiter plate assay; procedure, shortened: as §1
Staphylococcus aureus = test: Antimicrobial activity against Staphylococcus aureus after 16 hrs by microtiter plate assay; procedure, shortened: as §1
Listeria monocytogenes = test: Antimicrobial activity against Listeria monocytogenes after 16 hrs by microtiter plate assay; procedure, shortened: as §1

Row | SMILES | minimal effective concentration (Shigella sonnei) [µg/mL] | minimal effective concentration (Klebsiella aerogenes) [µg/mL] | minimal effective concentration (Enterococcus) [µg/mL] | minimal effective concentration (Escherichia coli) [µg/mL] | minimal effective concentration [1] [µg/mL] | minimal effective concentration (Salmonella enterica) [µg/mL] | minimal effective concentration (Staphylococcus aureus) [µg/mL] | minimal effective concentration (Listeria monocytogenes) [µg/mL]
1 | C=C(C)CC[C@H](Cc1c(O)cc(O)c2c1O[C@H](c1ccc(O)cc1)CC2=O)C(=C)C [REMANGIFLAVANONE A] | 125 | 125 | 7.5 | 125 | 1.8 | 125 | 3.75 | 125
2 | C=C(C)CC[C@H](Cc1c(O)cc(O)c2c1O[C@H](c1ccc(O)cc1O)CC2=O)C(=C)C [REMANGIFLAVANONE B] | 125 | 125 | 7.5 | 125 | 1.8 | 125 | 1.8 | 1.8
